From ChEMBL document CHEMBL1123753, “Substituted 1,3,4-thiadiazoles with anticonvulsant activity. 3. Guanidines” (J Med Chem, 1987)

How the values were obtained:
[1] = system: Mus musculus; assay: Maximal metrazole seizures was determined for the inhibition of hind limb tonus in mouse 1 hr after po dosing; format: functional; settings: Hindlimb
Procedure, shortened: (§1)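 Oral dosing, with seizures assessed 1 h later. The endpoint is inhibition of hind limb tonus, expressed as ED50 in mg/kg po.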

[2] = system: Mus musculus; assay: Maximal electroshock seizures was determined for the inhibition of hind limb tonus in mouse by 1 hr after po dose; format: functional; settings: Hindlimb; procedure, shortened: as §1
[3] = Tested for the neurotoxicity in mouse rotarod test was reported 1 hr after po dosing; format: toxicity, organism-based; settings: in vivo
Procedure, shortened: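 Trained mice were placed on a rotating rod 1 h after oral dosing. TD50 (mg/kg) is the dose at which 50% of animals fall off the rod, reported with its range.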

[4] = system: Rattus norvegicus; assay: Maximal electroshock seizures determined for the inhibition of hind limb tonus in rat 1 hr after po dosing; format: functional; settings: Hindlimb; procedure, shortened: as §1
[5] = Tested for the neurotoxicity in mouse rotarod test was reported 2 hr after po dosing; format: toxicity, organism-based; settings: in vivo

Row | Structure (SMILES) | ED50 [1] | ED50 [2] | TD50 at 1 h [3] | ED50 [4] | TD50 at 2 h [5]
1 | CN(C1=NCCN1)c1nnc(-c2ccccc2C(F)(F)F)s1 | > 100 mg/kg | > 100 mg/kg |  |  | 
2 | FC(F)(F)c1ccccc1-c1nnc(NC2=NCCN2)s1 | > 100 mg/kg | > 100 mg/kg |  |  | 
3 | C/N=C(\N)Nc1nnc(-c2ccccc2C(F)(F)F)s1 | 44 mg/kg | 49 mg/kg | > 400 mg/kg |  | 
4 | CCCC/N=C(\N)Nc1nnc(-c2ccccc2C(F)(F)F)s1 | 225 mg/kg | 142 mg/kg |  |  | 
5 | N=C(N)Nc1nnc(-c2ccccc2C(F)(F)F)s1 | 45 mg/kg | 27 mg/kg | 384 mg/kg | 22 mg/kg | 
6 | CN(C)CCC/N=C(\N)Nc1nnc(-c2ccccc2C(F)(F)F)s1 | > 100 mg/kg | > 100 mg/kg |  |  | 
7 | COCCC/N=C(\N)Nc1nnc(-c2ccccc2C(F)(F)F)s1 | 78 mg/kg | > 100 mg/kg |  |  | 
8 | N=C(NCc1ccccc1)Nc1nnc(-c2ccccc2C(F)(F)F)s1 | > 100 mg/kg | > 100 mg/kg |  |  | 
9 | CN(N)c1nnc(-c2ccc(-c3ccccc3)cc2)s1 | 27 mg/kg | 18 mg/kg |  | 16 mg/kg | > 1000 mg/kg
10 | NC(=O)N1c2ccccc2C=Cc2ccccc21 [CARBAMAZEPINE] | 11 mg/kg | 20 mg/kg |  | 4 mg/kg | 
11 | CCC1(c2ccccc2)C(=O)NC(=O)NC1=O [PHENOBARBITAL] | 4 mg/kg | 12 mg/kg |  | 9 mg/kg | 
12 | O=C1NC(=O)C(c2ccccc2)(c2ccccc2)N1 [PHENYTOIN] | 8 mg/kg | 8 mg/kg |  | 14 mg/kg | 
